What is called IC50 is the concentration needed to halve the response being measured. By half-life is commonly meant the time in which the quantity being followed falls by half.

This is an account of results in ChEMBL document CHEMBL1158362, “4-Phenoxybutoxy-substituted heterocycles--a structure-activity relationship study of blockers of the lymphocyte potassium channel Kv1.3” (Eur J Med Chem, 2009).

In series [1] the target is Potassium voltage-gated channel subfamily A member 5 (Homo sapiens) (UniProt P22460). Description: Inhibition of Kv1.5 potassium channel by whole cell patch clamp. In outline: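 Currents were recorded by whole-cell patch clamp from MEL-C88 cells. Each compound was tested three times at 4–5 concentrations, each experiment on a different cell. IC50 came from a Hill-equation fit of the reduction in area under the current curve.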
Potassium voltage-gated channel subfamily A member 5 (Homo sapiens), sequence (P22460 whole entry): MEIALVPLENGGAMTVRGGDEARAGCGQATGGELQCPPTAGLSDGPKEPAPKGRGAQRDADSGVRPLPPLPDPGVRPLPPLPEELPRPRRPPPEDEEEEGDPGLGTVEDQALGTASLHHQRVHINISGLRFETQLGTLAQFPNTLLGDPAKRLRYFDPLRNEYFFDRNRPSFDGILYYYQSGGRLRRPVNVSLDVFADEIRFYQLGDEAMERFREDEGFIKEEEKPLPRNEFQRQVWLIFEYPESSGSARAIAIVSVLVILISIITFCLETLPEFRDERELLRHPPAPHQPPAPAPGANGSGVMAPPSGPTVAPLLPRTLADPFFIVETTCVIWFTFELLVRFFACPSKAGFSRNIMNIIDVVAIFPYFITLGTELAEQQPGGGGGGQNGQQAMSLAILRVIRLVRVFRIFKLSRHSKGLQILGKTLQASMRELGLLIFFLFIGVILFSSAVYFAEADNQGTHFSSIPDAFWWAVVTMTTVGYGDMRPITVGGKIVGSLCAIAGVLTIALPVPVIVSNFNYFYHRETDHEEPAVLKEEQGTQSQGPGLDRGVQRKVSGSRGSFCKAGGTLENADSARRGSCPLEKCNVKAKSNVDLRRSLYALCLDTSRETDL
(In general: The patch-clamp technique gives a direct electrical read-out from membranes.)

Series [2] can be described thus: Selectivity for Kv1.3 potassium channel over Kv1.5 potassium channel.
For series [3], the target named is Potassium voltage-gated channel subfamily A member 3 (Homo sapiens, UniProt P22001). Description: Inhibition of Kv1.3 potassium channel expressed in mouse L929 cells by whole cell patch clamp. The class given is cell-based. Summed up:
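Currents were evoked by 500 ms pulses to 40 mV every 45 s. Each compound was run three times at 4–5 concentrations, each on a different cell. IC50 came from a Hill fit of the reduction in area under the current curve.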

Series [4] can be described thus: Half life in po dosed rat. In kind it is ADME, organism-based. To be noted: in vivo.
Series [5] can be described thus: Half life in po dosed rhesus monkey. To be noted: in vivo. The class given is ADME, organism-based, Macaca mulatta.

The structures appear in SMILES notation. Bounds are passed on as bounds.

Potassium voltage-gated channel subfamily A member 3, sequence (P22001 whole entry): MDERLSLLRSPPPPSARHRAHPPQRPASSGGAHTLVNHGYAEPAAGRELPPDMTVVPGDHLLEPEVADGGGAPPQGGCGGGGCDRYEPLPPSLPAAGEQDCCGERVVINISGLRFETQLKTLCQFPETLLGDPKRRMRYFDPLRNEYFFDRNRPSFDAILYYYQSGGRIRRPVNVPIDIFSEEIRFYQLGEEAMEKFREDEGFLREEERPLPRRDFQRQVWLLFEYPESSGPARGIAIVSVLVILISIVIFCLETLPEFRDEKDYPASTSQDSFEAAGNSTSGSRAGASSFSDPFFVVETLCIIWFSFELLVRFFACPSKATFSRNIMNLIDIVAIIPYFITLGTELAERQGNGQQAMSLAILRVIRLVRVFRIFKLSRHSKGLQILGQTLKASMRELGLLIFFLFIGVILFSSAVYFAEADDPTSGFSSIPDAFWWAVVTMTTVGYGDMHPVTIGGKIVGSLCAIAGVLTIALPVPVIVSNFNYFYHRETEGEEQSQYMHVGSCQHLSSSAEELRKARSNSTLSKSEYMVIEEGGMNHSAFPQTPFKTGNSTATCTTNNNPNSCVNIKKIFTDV

As for `COc1c2ccoc2cc2oc(=O)ccc12` [BERGAPTEN], the values for the IC50 in series [1] and in series [3] were 177 µM and 101 µM, respectively. Besides, in series [2], the Ratio IC50 (Kv1.5/Kv1.3) was determined as 1.75.

In the case of `O=c1cc(OCCCCOc2ccccc2)c2ccccc2o1`, the IC50 in series [1] amounted to 1.5 µM; in series [3] it was 0.89 µM. Further, the Ratio IC50 (Kv1.5/Kv1.3) in series [2] was 1.69.

On to `COc1c2occc2c(OCCCCOc2ccccc2)c2c(=O)cc(C)oc12`, for which the IC50 in series [1] came to 2.5 µM; in series [3], 1.5 µM. Further, the Ratio IC50 (Kv1.5/Kv1.3) in series [2] was found to be 1.67.

On to `O=c1c(OCCCCOc2ccccc2)c(-c2ccccc2)oc2ccccc12`, for which the IC50 in series [1] worked out at 10 µM; in series [3], 1 µM. Besides, the Ratio IC50 (Kv1.5/Kv1.3) in series [2] was found to be 10.

In series [1], `c1ccc(OCCCCOc2ncnc3ccccc23)cc1` displayed an IC50 of 25 µM.

Consider `O=c1c2ccccc2n(CCCCOc2ccccc2)c2occc12`, for which the values for the IC50 in series [1] and in series [3] were 2 µM and 1 µM, respectively. The Ratio IC50 (Kv1.5/Kv1.3) in series [2] stood at 2.

Turning to `O=c1ccc2c(OCCCCOc3ccccc3)cccc2o1`, the IC50 in series [1] was determined as 0.52 µM; in series [3] it was 0.15 µM. Also, in series [2], the Ratio IC50 (Kv1.5/Kv1.3) came out at 3.47.

With `c1ccc(OCCCCOc2cccc3occc23)cc1`, the IC50 was 1 µM in series [1] and 0.65 µM in series [3].

In series [3], `c1ccc(OCCCCOc2ccccc2)cc1` showed an IC50 of 20 µM.

Consider `c1ccc(OCCCCOC2c3ccccc3Oc3ccccc32)cc1`, for which the values for the IC50 in series [1] and in series [3] were 15 µM and 12 µM, respectively.

With `O=C1c2ccccc2C(=O)c2c(OCCCCOc3ccccc3)cccc21`, the IC50 in series [1] worked out at 10 µM; in series [3], 7 µM. Also, in series [2], the Ratio IC50 (Kv1.5/Kv1.3) came to 1.43.

As to `c1ccc(OCCCCOc2ccnc3ccccc23)cc1`, the figures for the IC50 in series [1] and in series [3] were 3.5 µM and > 10 µM, respectively. The Ratio IC50 (Kv1.5/Kv1.3) in series [2] was < 0.35.

Regarding `Cc1cc(=O)c2c(OCCCCOc3ccccc3)c3ccoc3cc2o1`, the IC50 in series [1] was 0.31 µM; in series [3], 0.233 µM. Further, in series [2], the Ratio IC50 (Kv1.5/Kv1.3) stood at 1.33.

In the case of `COc1c2occc2c(OC)c2c(OCCCCOc3ccccc3)cc(=O)oc12`, the IC50 was 0.85 µM in series [1] and 0.45 µM in series [3]. Moreover, in series [2], the Ratio IC50 (Kv1.5/Kv1.3) was 1.89.

`O=c1ccoc2cc3occc3c(OCCCCOc3ccccc3)c12`: the IC50 in series [1] came out at 0.2 µM; in series [3], 0.17 µM.

For the compound `O=c1ccc2cc3ccoc3c(OCCCCOc3ccccc3)c2o1`, the IC50 in series [1] and in series [3] was 1 µM each time.

For the compound `COc1cc2nc3occc3c(OCCCCOc3ccccc3)c2cc1OC`, the IC50 in series [1] is 0.48 µM; in series [3] it was 0.15 µM. In series [2], the Ratio IC50 (Kv1.5/Kv1.3) was 3.2.

Turning to `O=c1ccc2c(OCCCCOc3ccccc3)c3ccoc3cc2o1`, the IC50 in series [1] worked out at 0.045 µM. Also, the half-life in series [4] was 3 h; in series [5] it was 6.7 h.

As to `c1ccc(OCCCCOc2c3ccccc3nc3occc23)cc1`, the IC50 in series [1] was found to be 2 µM; in series [3], 1 µM. Moreover, the Ratio IC50 (Kv1.5/Kv1.3) in series [2] was 2.

For the compound `S=c1ccc2c(OCCCCOc3ccccc3)c3ccoc3cc2o1`, the IC50 was found to be 0.38 µM in series [1] and 0.017 µM in series [3]. Also, the Ratio IC50 (Kv1.5/Kv1.3) in series [2] was 22.

`Cn1c(=O)cc(OCCCCOc2ccccc2)c2ccccc21`: the IC50 came to 1.5 µM in series [1] and 0.67 µM in series [3].

With `COc1c2ccoc2c(OCCCCOc2ccccc2)c2oc(=O)cc(C)c12`, the results for the IC50 in series [1] and in series [3] were 0.28 µM and 0.318 µM, respectively. The Ratio IC50 (Kv1.5/Kv1.3) in series [2] was 0.88.

In series [3], `c1ccc(OCCCCOc2cccc3ccccc23)cc1` yielded an IC50 of 15 µM.

For `COc1cccc2c(=O)c3ccccc3n(CCCCOc3ccccc3)c12`, the IC50 in series [1] was 0.45 µM; in series [3], 0.165 µM. Also, the Ratio IC50 (Kv1.5/Kv1.3) in series [2] was determined as 2.73.
